The record followed here is ChEMBL document CHEMBL1144361, “Identification of chemokine receptor CCR4 antagonist” (Bioorg Med Chem Lett, 2005).

One test deals with C-C chemokine receptor type 2 (Homo sapiens, UniProt P41597). Put plainly: Inhibitory concentration against C-C chemokine receptor type 2.
Sequence of C-C chemokine receptor type 2 (P41597 whole entry): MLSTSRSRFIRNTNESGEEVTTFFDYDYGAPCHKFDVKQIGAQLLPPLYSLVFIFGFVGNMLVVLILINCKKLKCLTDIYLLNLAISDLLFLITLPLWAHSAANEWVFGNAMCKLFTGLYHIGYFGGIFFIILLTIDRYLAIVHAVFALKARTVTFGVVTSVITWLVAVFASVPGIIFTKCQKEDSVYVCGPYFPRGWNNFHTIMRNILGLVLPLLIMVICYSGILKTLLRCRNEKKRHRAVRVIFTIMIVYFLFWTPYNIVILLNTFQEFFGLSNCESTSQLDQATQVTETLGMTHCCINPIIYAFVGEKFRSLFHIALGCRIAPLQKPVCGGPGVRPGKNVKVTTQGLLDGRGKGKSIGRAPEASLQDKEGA
The compound `CCN(CC)CCCC(C)Nc1nccc(NCc2ccc(Cl)cc2Cl)n1` (stereo not given) returned an IC50 above 10 µM.

Target in another test: not listed separately
Briefly: Inhibitory concentration against C-C chemokine receptor type 3. Details: species or system Homo sapiens.
Compound `CCN(CC)CCCC(C)Nc1nccc(NCc2ccc(Cl)cc2Cl)n1` (stereo not given) gave an IC50 of 2 µM. This counts as single-digit micromolar.

A further test has as its target T1, C-C chemokine receptor type 4 (Homo sapiens, UniProt P51679).
T1 sequence (P51679 whole entry): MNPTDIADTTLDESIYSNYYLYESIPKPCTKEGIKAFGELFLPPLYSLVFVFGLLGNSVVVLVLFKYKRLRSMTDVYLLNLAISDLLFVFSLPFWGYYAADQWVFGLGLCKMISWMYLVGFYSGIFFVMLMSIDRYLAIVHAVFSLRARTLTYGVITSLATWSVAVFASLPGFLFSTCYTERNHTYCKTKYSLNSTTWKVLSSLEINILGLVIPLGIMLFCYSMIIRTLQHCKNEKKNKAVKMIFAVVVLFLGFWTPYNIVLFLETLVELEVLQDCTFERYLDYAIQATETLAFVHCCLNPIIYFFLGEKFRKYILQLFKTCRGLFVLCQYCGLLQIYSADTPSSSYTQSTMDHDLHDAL
Put plainly: Inhibitory concentration against human C-C chemokine receptor type 4. The method in brief:
(§1)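 Whole-cell SPA binding: HEK293 stably expressing human CCR4, 4×10^4 cells/well on poly-L-lysine plates, cultured overnight at 37 °C. Compounds in DMSO (1%). Nonspecific defined with 100 nM unlabeled MDC. 15 min mixing, then 24 h at rt before counting.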
`CCN(CC)CCCC(C)Nc1nc(CCCc2ccccc2)nc2ccccc12` (stereo not given): the IC50 is above 10 µM.

`CCN(CC)CCCC(C)Nc1ccnc(COc2ccccc2Cl)c1` (stereo not given): half-maximal inhibition (IC50) was put at 17 µM.

In turn, `CCN(CC)CCCC(C)Nc1nc(COc2ccccc2)nc2ccccc12` (stereo not given) registered an IC50 of 2 µM.

Compound `CCN(CC)CCCC(C)Nc1nc(CCc2ccccc2)nc2ccccc12` (stereo not given) displayed an IC50 of 2.4 µM.

As for `CCN(CC)CCCC(C)Nc1ccnc(COc2ccccc2)c1` (stereo not given), the IC50 is above 30 µM.

For the compound `CCN(CC)CCCNc1nccc(OCc2ccc(Cl)cc2Cl)n1`, the IC50 was determined as 8 µM.

On to `CCN(CC)CCNc1nccc(OCc2ccc(Cl)cc2Cl)n1`, for which it took 9 µM to reach half-maximal inhibition (IC50).

`CCN(CC)CCCC(C)Nc1ccnc(COc2ccc(OC)cc2OC)n1` (stereo not given) showed an IC50 above 30 µM.

On to `CCN(CC)CCCC(C)Nc1nc(-c2ccc3ccccc3c2)nc2ccccc12` (stereo not given), for which the IC50 is 2.5 µM.

With `CCN(CC)CCCC(C)Nc1ccnc(COc2cccc(Cl)c2)n1` (stereo not given), inhibition was half-maximal at 25 µM (IC50).

For `CCN(CC)CCCC(C)Nc1nc(-c2ccccc2)nc2ccccc12` (stereo not given), the IC50 is above 25 µM.

In turn, `CCN(CC)CCCCNc1nccc(OCc2ccc(Cl)cc2Cl)n1` showed an IC50 of 3 µM. This lies in the single-digit micromolar range.

As to `CCN(CC)CCCC(C)Nc1ccnc(COc2ccc(Cl)cc2Cl)c1` (stereo not given), inhibition was half-maximal at 1.2 µM (IC50).

As for `CCN(CC)CCCC(C)Nc1ccnc(COc2ccc(Cl)cc2)c1` (stereo not given), the IC50 worked out at 20 µM.

`CCN(CC)CCCC(C)Nc1nccc(OCc2ccc(Cl)cc2Cl)n1` (stereo in doubt; 10a) displayed an IC50 of 1.5 µM.

The compound `CCN(CC)CCCC(C)Nc1ccnc(COc2cccc(OC)c2)n1` (stereo not given) showed an IC50 above 30 µM.

Compound `CCN(CC)CCCC(C)Nc1nccc(OCc2ccc(Cl)cc2Cl)n1` (stereo in doubt; 11a) gave an IC50 of 1.5 µM.

For `CCN(CC)CCCC(C)Nc1nc(C(=O)Nc2ccccc2)nc2ccccc12` (stereo not given), the IC50 is above 10 µM.

In turn, `CCN(CC)CCCC(C)Nc1ccnc(COc2ccc(Cl)c(Cl)c2)c1` (stereo not given) had an IC50 of 4 µM.

The compound `CC(C)CCCC(C)Nc1nccc(OCc2ccc(Cl)cc2Cl)n1` (stereo not given) displayed an IC50 above 10 µM.

Compound `CCN(CC)CCCC(C)Nc1ccnc(OCc2ccc(Cl)cc2Cl)n1` (stereo not given) registered an IC50 of 2.8 µM. This lies in the single-digit micromolar range.

For `CCN(CC)CCCC(C)Nc1nc(Cc2ccccc2)nc2ccccc12` (stereo not given), it took 10 µM to reach half-maximal inhibition (IC50).

The compound `CCN(CC)CCCC(C)Nc1nccc(NCc2ccc(Cl)cc2Cl)n1` (stereo not given) gave an IC50 of 0.27 µM.

Turning to `CCN(CC)CCCC(C)Nc1ccnc(COc2cc(Cl)cc(Cl)c2)n1` (stereo not given), the IC50 is 25 µM.

With `CCN(CC)CCCC(C)Nc1ccnc(COc2ccc(F)cc2)c1` (stereo not given), the IC50 is 18 µM.

The compound `CN(C)CCCCCNc1nccc(OCc2ccc(Cl)cc2Cl)n1` showed an IC50 of 2 µM.

Another test deals with C-X-C chemokine receptor type 3 (Homo sapiens) (UniProt P49682). Put plainly: Inhibitory concentration against CXC chemokine receptor 3.
`CCN(CC)CCCC(C)Nc1nccc(NCc2ccc(Cl)cc2Cl)n1` (stereo not given) returned an IC50 above 30 µM.

In a further test the target is T1, C-C chemokine receptor type 4. Put plainly: Inhibitory concentration against human C-C chemokine receptor type 4; range = 3.6-6.1 uM. The method in brief: as §1
As for `CCN(CC)CCCC(C)Nc1nc(/C=C/c2ccccc2)nc2ccccc12` (stereo not given), the IC50 worked out at 6.1 µM.
